This note sets out measurements from ChEMBL document CHEMBL1144657, “Discovery of heterobicyclic templates for novel metabotropic glutamate receptor subtype 5 antagonists” (Bioorg Med Chem Lett, 2007).

Calls of active or inactive are those of the source. The calls are words filed in the database; no cut-off is given here. Some results are limits rather than exact numbers.

Broadly, the IC50 is the midpoint of a concentration-inhibition curve. In general, Ki refers to a dissociation constant, usually derived from enzyme kinetics or from competition with a known ligand. A lower Ki goes with tighter binding.

Sequence of Metabotropic glutamate receptor 5 (Rattus norvegicus) (P31424 21-1203 limits assumed): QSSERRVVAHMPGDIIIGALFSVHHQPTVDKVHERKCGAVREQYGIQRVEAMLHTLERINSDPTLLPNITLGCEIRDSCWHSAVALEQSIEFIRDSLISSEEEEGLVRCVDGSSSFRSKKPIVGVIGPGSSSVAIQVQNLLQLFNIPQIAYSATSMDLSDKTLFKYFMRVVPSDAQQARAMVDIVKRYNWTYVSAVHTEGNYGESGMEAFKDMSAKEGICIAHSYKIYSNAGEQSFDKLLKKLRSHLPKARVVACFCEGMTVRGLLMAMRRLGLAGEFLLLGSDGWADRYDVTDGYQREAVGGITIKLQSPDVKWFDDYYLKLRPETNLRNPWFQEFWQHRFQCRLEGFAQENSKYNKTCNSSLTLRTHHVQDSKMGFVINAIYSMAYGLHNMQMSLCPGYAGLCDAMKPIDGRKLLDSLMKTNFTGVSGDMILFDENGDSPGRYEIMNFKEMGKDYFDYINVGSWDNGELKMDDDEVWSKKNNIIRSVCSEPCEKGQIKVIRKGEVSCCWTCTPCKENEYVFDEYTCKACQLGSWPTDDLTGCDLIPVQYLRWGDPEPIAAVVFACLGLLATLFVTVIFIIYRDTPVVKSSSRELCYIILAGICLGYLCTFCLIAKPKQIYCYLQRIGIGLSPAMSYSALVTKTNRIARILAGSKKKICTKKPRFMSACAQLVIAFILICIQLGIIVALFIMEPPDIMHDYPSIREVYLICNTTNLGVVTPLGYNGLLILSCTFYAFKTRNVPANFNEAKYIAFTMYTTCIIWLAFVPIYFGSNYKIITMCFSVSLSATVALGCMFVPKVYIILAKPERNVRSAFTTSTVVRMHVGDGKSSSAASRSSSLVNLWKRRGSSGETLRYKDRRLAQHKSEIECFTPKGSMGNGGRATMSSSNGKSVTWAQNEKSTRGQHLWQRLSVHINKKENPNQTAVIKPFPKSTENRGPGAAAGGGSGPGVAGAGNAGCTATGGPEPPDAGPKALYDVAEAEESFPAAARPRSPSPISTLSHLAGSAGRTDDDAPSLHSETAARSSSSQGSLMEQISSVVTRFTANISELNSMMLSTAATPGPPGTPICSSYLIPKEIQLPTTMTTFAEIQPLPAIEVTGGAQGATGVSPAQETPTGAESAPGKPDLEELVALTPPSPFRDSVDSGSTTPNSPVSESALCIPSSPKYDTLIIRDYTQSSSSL
Sequence of Metabotropic glutamate receptor 5 (P31424 whole entry): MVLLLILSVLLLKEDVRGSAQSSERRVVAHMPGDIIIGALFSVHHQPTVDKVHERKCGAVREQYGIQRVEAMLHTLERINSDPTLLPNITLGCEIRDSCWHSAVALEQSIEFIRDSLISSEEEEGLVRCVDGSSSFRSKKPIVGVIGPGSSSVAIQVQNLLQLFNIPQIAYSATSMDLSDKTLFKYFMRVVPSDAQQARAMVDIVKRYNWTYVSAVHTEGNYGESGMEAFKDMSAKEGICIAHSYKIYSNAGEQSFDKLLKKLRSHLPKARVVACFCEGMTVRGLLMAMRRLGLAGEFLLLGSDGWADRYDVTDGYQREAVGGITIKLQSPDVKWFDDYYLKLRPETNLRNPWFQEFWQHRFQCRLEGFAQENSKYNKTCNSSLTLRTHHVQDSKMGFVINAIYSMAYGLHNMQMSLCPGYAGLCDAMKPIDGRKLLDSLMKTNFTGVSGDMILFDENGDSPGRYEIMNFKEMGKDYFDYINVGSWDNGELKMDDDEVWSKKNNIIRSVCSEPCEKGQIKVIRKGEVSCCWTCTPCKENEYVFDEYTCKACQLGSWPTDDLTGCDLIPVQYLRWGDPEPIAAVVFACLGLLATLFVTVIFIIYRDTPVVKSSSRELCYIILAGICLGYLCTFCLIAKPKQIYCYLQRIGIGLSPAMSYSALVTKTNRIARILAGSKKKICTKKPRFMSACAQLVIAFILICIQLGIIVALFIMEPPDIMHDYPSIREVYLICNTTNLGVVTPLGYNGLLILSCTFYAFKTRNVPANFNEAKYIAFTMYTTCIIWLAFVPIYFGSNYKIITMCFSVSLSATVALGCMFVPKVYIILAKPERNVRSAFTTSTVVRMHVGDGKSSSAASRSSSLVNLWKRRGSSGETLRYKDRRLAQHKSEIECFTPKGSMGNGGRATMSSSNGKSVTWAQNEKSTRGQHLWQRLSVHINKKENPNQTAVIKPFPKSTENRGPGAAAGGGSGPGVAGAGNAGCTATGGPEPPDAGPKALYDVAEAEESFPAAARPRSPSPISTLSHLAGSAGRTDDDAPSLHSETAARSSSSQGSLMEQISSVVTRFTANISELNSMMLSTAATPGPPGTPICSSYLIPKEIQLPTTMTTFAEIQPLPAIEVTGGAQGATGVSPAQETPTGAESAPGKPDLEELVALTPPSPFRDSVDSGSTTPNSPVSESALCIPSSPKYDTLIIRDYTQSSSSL

One experiment addresses Metabotropic glutamate receptor 5 (Rattus norvegicus, UniProt P31424). Put plainly: Displacement of [3H]MPEP from mGluR5 in rat brain membrane. It is filed as cell membranes. (In a radioligand displacement assay an active substance lowers the binding of a labelled ligand.)
In turn, `COc1cccc(-c2ccc3sc(C)nc3c2)c1` displayed an IC50 of 43.1 µM. In the case of `Cc1nc2nc(-c3ccccc3)sc2cc1-c1cccs1`, the Ki is > 10 µM.

`COc1cc(OC)nc(-c2ccc3ccc(C)nc3c2)n1` showed a Ki of 5.43 µM.

In the case of `Cc1ccc2nc(-c3ccccc3)n(Cc3ccccc3)c2n1`, the Ki is > 10 µM. On the same count and under the same terms, to `Cc1cc(C)nc(-c2ccc3ccc(C)nc3c2)n1` belongs 2.09 µM; to `Cc1nc2cc(-c3cccc(C#N)c3)ccc2s1`, 2.1 µM. `Cc1nc2nc(-c3ccccc3)sc2cc1-c1ccccc1` showed an IC50 of 33.5 µM.

For the compound `Cc1ccc2ccc(-c3cccc(C#N)c3)cc2n1`, the Ki turned out to be 0.11 µM. In turn, `Cc1nc2cc(-c3cccc(Cl)c3)ccc2s1` showed an IC50 of 43.4 µM. That is a double-digit micromolar value.

In the case of `Cc1ccc2ccc(-c3ncccn3)cc2n1`, the Ki is > 20 µM. As to `Cc1ccc2ccc(-c3cnccn3)cc2n1`, the Ki was > 60 µM. On the same count and under the same terms, then `Cc1ccc2c(n1)nc(-c1ccccc1)n2Cc1ccccc1`, with > 10 µM; and `Cc1ccc2[nH]c(-c3ccccc3)nc2n1`, with > 10 µM; and `COc1ccnc(-c2ccc3ccc(C)nc3c2)n1`, with 1.55 µM.

The target of another experiment is Metabotropic glutamate receptor 5 (Rattus norvegicus) (UniProt P31424). Put plainly: Displacement of [3H]MPEP from mGluR5 in rat brain membrane at 100 uM. It counts as cell membranes. In outline:
(§1)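 Binding was measured by the NIMH Psychoactive Drug Screening Program in rat brain membranes, with [3H]MPEP as the mGluR5 radioligand. Single-concentration screens are reported as percent inhibition of [3H]MPEP binding at 10 μM, and some compounds were also tested at 100 μM. For selected compounds, IC50 was determined using a previously published protocol.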
With `Cc1nc2cc(-c3ccc(F)cc3)ccc2s1`, the result was inactive. With `Cc1nc2cc(-c3ccccc3)ccc2s1`, the result was inactive.

The target is the same in another experiment. Put plainly: Displacement of [3H]MPEP from mGluR5 in rat brain membrane at 10 uM. It is filed as cell membranes. In outline:
as §1
As to `Cc1ccc2nc(-c3ccccc3)n(C)c2n1`, the Activity was < 1%. With `Cc1ccc2ccc(-c3ccccn3)cc2n1`, the Activity was found to be 28%. Consider `COc1cc2sc(-c3ccccc3)nc2nc1C`, for which the Activity is < 1%. `Cc1ccc(-c2ccc3ccc(C)nc3c2)nc1` yielded an Activity of 9%. As to `Cc1nc2nc(-c3ccccc3)sc2cc1-c1cccc(Cl)c1`, the Activity was found to be 1%. As to `Cc1ccc2nc(-c3ccccc3)n(CC3CC3)c2n1`, the Activity is < 1%.

Take `Cc1ccc2ccc(-c3cccs3)cc2n1`: the Activity is < 1%.

`Cc1nc2cc(-c3ncccn3)ccc2s1` registered an Activity of 29%. In turn, `Cc1cccc(-c2ccc3sc(C)nc3c2)n1` had an Activity of 17%. `COc1ccnc(-c2ccc3sc(C)nc3c2)n1` yielded an Activity of 39%. Consider `Cc1ccc2ccc(-c3ccccc3)cc2n1`, for which the Activity stood at 50%. `Cc1nc2nc(-c3ccccc3)sc2cc1Br` gave an Activity of 1%. Same read-out and setting: then `Cc1ccc2sc(-c3ccccc3)nc2n1`, with 16%; and `Cc1nc2nc(-c3ccccc3)sc2cc1-c1ccc(F)cc1`, with 3%.

Turning to `Cc1ccc2ccc(-c3ncc(F)cn3)cc2n1`, the Activity was > 1%. Still for that read-out and setting: to `Cc1nc2nc(-c3ccccc3)sc2cc1-c1cccc(C#N)c1` belongs 13%.
